Calls of active or inactive are those of the source. The rule behind the calls is not given here.
Tests used:
[1] = Drug uptake in human HepG2 cells at 4 uM after 4 hrs by flow cytometric method; type: ADME, cell-based; conditions: hepg2, 4 h
In short: (§1)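 Cells in 35 mm dishes incubated in RPMI 1640 at 37 °C, 5% CO2, with 2 μM for 2 h or 4 μM for 4 h. Rinsed, trypsinised, pelleted at 400g, resuspended in HBSS. Flow cytometry on 10^4 cells: excitation 640 nm, emission 720–840 nm. Triplicate; mean ± SD of three independent experiments.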

[2] = Induction of singlet oxygen generation in DMF assessed as increase in decay of DPBF at 1 uM by spectroscopic method
[3] = Drug uptake in lysosome of human HeLa cells at 4 uM after 4 hrs by […]-based confocal microscopic method; type: ADME, subcellular
[4] = Drug uptake in mitochondria of human HepG2 cells at 4 uM after 4 hrs by Mito-tracker green-based confocal microscopic method; type: ADME; conditions: hepg2, 4 h
In short: (§2)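 Cells on glass-bottom dishes given 2 μM for 2 h or 4 μM for 4 h at 37 °C. After PBS washes, stained in HBSS with 0.2 μM ER-tracker or Mito-tracker green for 15 min at 37 °C. Confocal imaging: trackers excited at 488 nm, emission 500–570 nm; BODIPY excited at 633 nm, emission 650–760 nm.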

[5] = Drug uptake in human HeLa cells at 4 uM after 4 hrs by flow cytometric method; type: ADME, cell-based; in short: as §1
[6] = Stability of the compound in PBS at 2 uM measured over 25 mins in presence of illumination by halogen lamp; type: physicochemical; conditions: buffer
[7] = Drug uptake in endoplasmic reticulum of human HepG2 cells at 4 uM after 4 hrs by ER-tracker green-based confocal microscopic method; type: ADME, subcellular; conditions: hepg2, 4 h; in short: as §2
[8] = Drug uptake in mitochondria of human HeLa cells at 4 uM after 4 hrs by Mito-tracker green-based confocal microscopic method; type: ADME; in short: as §2
[9] = Induction of singlet oxygen generation in PBS assessed as increase in decay of DPBF at 2 uM by spectroscopic method; type: functional
HepG2 [10] = test: Photocytotoxicity against human HepG2 cells assessed as decrease in cell viability preincubated in dark for 2 hrs followed by illumination by halogen lamp for 20 mins by MTT assay; type: functional, cell-based
In short: (§3)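 Cells seeded at 2 × 10^5 cells mL−1 in 96-well plates 24 h before; 2 h dark incubation with compound (0.0125–0.4 μM or 0.5–8 μM), PBS wash, re-feed. Then 300 W halogen lamp with red filter (λ > 610 nm), 40 mW cm−2, 20 min at r.t. (48 J cm−2). MTT read-out at 490 nm. IC50 = concentration killing 50% of cells. Three independent experiments, quadruplicate.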

[11] = Drug uptake in lysosome of human HepG2 cells at 4 uM after 4 hrs by […]-based confocal microscopic method; type: ADME, subcellular; conditions: hepg2, 4 h
[12] = Dark toxicity against human HeLa cells assessed as decrease in cell viability at 0.5 to 8 uM incubated for 2 hrs by MTT assay; type: cell-based
In short: (§4)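 Cells seeded at 2 × 10^5 cells mL−1 in 96-well plates 24 h before; incubated with compound (0.4–0.0125 μM or 8–0.5 μM series) in dark 2 h, washed with PBS, re-fed, kept unirradiated. MTT (3 mg mL−1) added, 4 h at 37 °C, DMSO added, absorbance at 490 nm. Mean ± SEM of three independent experiments, each in quadruplicate. HepG2 cells were grown in RPMI 1640 and HeLa in DMEM.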

[13] = Dark toxicity against human HepG2 cells assessed as decrease in cell viability at 0.5 to 8 uM incubated for 2 hrs by MTT assay; type: cell-based; conditions: hepg2, 2 h; in short: as §4
HeLa [14] = test: Photocytotoxicity against human HeLa cells assessed as decrease in cell viability preincubated in dark for 2 hrs followed by illumination by halogen lamp for 20 mins by MTT assay; type: functional, cell-based; in short: as §3
[15] = Drug uptake in endoplasmic reticulum of human HeLa cells at 4 uM after 4 hrs by ER-tracker green-based confocal microscopic method; type: ADME, subcellular; in short: as §2
[16] = Drug uptake in mitochondria of human HeLa cells at 2 uM after 2 hrs by Mito-tracker green-based confocal microscopic method; type: ADME; in short: as §2
[17] = Drug uptake in lysosome of human HepG2 cells at 2 uM after 2 hrs by […]-based confocal microscopic method; type: ADME, subcellular; conditions: hepg2, 2 h
[18] = Drug uptake in endoplasmic reticulum of human HeLa cells at 2 uM after 2 hrs by ER-tracker green-based confocal microscopic method; type: ADME, subcellular; in short: as §2
[19] = Drug uptake in lysosome of human HeLa cells at 2 uM after 2 hrs by […]-based confocal microscopic method; type: ADME, subcellular
[20] = Drug uptake in endoplasmic reticulum of human HepG2 cells at 2 uM after 2 hrs by ER-tracker green-based confocal microscopic method; type: ADME, subcellular; conditions: hepg2, 2 h; in short: as §2
[21] = Drug uptake in mitochondria of human HepG2 cells at 2 uM after 2 hrs by Mito-tracker green-based confocal microscopic method; type: ADME; conditions: hepg2, 2 h; in short: as §2
HepG2 [22] = test: Induction of endoplasmic reticulum stress in human HepG2 cells assessed as upregulation of GRP78 expression at 0.15 uM after 4 to 8 hrs in absence of light by Western blot method; type: cell-based; conditions: hepg2, 0.15 µM
In short: (§5)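 HepG2 cells in 60 mm dishes treated with 150 nM in RPMI 1640, with or without illumination (λ > 610 nm). Lysed in RIPA buffer at 2, 4, 6 and 8 h after PDT. Equal protein run on 10% polyacrylamide gels and transferred to PVDF. Blocked in 5% nonfat milk, probed for GRP78, CHOP and actin, with HRP chemiluminescent detection. Control cells were illuminated without compound.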

HepG2 [23] = test: Photocytotoxicity against human HepG2 cells assessed as decrease in cell viability at 0.19 uM preincubated in dark for 2 hrs followed by illumination by halogen lamp for 20 mins by MTT assay relative to control; type: functional
In short: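 Light-dose study: HepG2 cells given 0.19 μM for 2 h, washed twice with PBS, re-fed, then illuminated with halogen lamp (λ > 610 nm, 40 mW cm−2) for 10, 15, 20 or 25 min. Viability by MTT (4 h, 37 °C), DMSO, absorbance at 490 nm.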

[24] = Drug uptake in human HeLa cells at 2 uM incubated for 2 hrs upon one-photon excitation by confocal microscopic method; type: ADME, cell-based
In short: (§6)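 HeLa cells (about 1.2 × 10^5) grown overnight on glass-bottom dishes, then treated with 2 μM in medium containing 0.125% v/v DMF and 0.025% v/v Tween 80 for 2 h. Rinsed with PBS and imaged by laser scanning microscopy with 633 nm (one-photon) or 800 nm (two-photon) excitation.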

HeLa [25] = test: Induction of apoptosis in human HeLa cells assessed as cell shrinkage at 2 uM preincubated in dark for 2 hrs followed by two photon irradiation for 10 mins measured after 3 hrs by bright field microscopic method; type: functional, cell-based
In short: (§7)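 HeLa cells given 2 μM for 2 h, rinsed and re-fed. Irradiated with 800 nm laser (400 mW) for 10 min at 37 °C, 5% CO2; dark controls kept unirradiated. After 3 h, stained with PI (50 μg in 1 mL PBS) for 10 min, rinsed. Imaged with PI excited at 488 nm (550–700 nm) and BODIPY at 633 nm (640–735 nm), plus bright field.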

[26] = Drug uptake in human HeLa cells at 2 uM after 2 hrs by flow cytometric method; type: ADME, cell-based; in short: as §1
HepG2 [27] = test: Induction of endoplasmic reticulum stress in human HepG2 cells assessed as upregulation of CHOP expression at 0.15 uM after 4 to 8 hrs in absence of light by Western blot method; type: cell-based; conditions: hepg2, 0.15 µM; in short: as §5
HepG2 [28] = test: Induction of endoplasmic reticulum stress in human HepG2 cells assessed as upregulation of GRP78 expression at 0.15 uM after 4 to 8 hrs in presence of light by Western blot method; type: functional, cell-based; in short: as §5
[29] = Dark toxicity against human HeLa cells assessed as decrease in cell viability at 0.0125 to 0.4 uM incubated for 2 hrs by MTT assay; type: cell-based; in short: as §4
[30] = Drug uptake in human HepG2 cells at 2 uM after 2 hrs by flow cytometric method; type: ADME, cell-based; conditions: hepg2, 2 h; in short: as §1
HepG2 [31] = test: Induction of reactive oxygen species generation in human HepG2 cells at 0.05 to 0.8 uM after 2 hrs in absence of light by H2DCFDA probe-based fluorescence assay; type: cell-based; conditions: hepg2, 2 h
In short: (§8)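 HepG2 cells in 96-well plates incubated 2 h with 0.05–0.8 μM in RPMI 1640, washed, then loaded with H2DCFDA (10 μM in HBSS) for 30 min at 37 °C in dark. Washed, re-fed with HBSS, then irradiated (λ > 610 nm) or left dark. Fluorescence read at 485/535 nm. Mean with SEM of three independent experiments.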

HepG2 [32] = test: Induction of endoplasmic reticulum stress in human HepG2 cells assessed as upregulation of CHOP expression at 0.15 uM after 4 to 8 hrs in presence of light by Western blot method; type: functional, cell-based; in short: as §5
HepG2 [33] = test: Induction of reactive oxygen species generation in human HepG2 cells at 0.05 to 0.8 uM after 2 hrs in presence of light by H2DCFDA probe-based fluorescence assay; type: functional, cell-based; in short: as §8
HepG2 [34] = test: Increase in intracellular calcium levels in human HepG2 cells at 0.05 to 0.8 uM after 2 hrs in presence of light by fluo-3 AM dye-based fluorescence assay relative to control; type: functional
In short: (§9)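 HepG2 cells in 96-well plates given 0.05–0.8 μM in RPMI 1640 for 2 h, with or without illumination (λ > 610 nm). Afterwards washed, loaded with Fluo-3 AM (2.5 μM in HBSS) for 1 h at 37 °C in dark. Washed, re-fed with HBSS, fluorescence read at 485/535 nm. Mean with SEM of three independent experiments.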

HepG2 [35] = test: Ratio of compound activity for induction of reactive oxygen species generation in human HepG2 cells at 0.8 uM in presence of light to in absence of light; type: toxicity, cell-based; conditions: hepg2, 0.8 µM; in short: as §8
HeLa [36] = test: Induction of apoptosis in human HeLa cells at 2 uM preincubated in dark for 2 hrs followed by two photon irradiation for 10 mins measured after 3 hrs by propidium iodide staining-based laser scanning microscopic method; type: functional, cell-based; in short: as §7
HeLa [37] = test: Induction of apoptosis in human HeLa cells at 2 uM incubated in dark for 2 hrs measured after 3 hrs by propidium iodide staining-based laser scanning microscopic method; type: cell-based; in short: as §7
[38] = Drug uptake in human HeLa cells at 2 uM incubated for 2 hrs upon two-photon excitation by confocal microscopic method; type: ADME, cell-based; in short: as §6
HepG2 [39] = test: Increase in intracellular calcium levels in human HepG2 cells at 0.05 to 0.8 uM after 2 hrs in absence of light by fluo-3 AM dye-based fluorescence assay; type: ADME, cell-based; conditions: hepg2, 2 h; in short: as §9
[40] = Dark toxicity against human HepG2 cells assessed as decrease in cell viability at 0.0125 to 0.4 uM incubated for 2 hrs by MTT assay; type: cell-based; conditions: hepg2, 2 h; in short: as §4

Compound	Activity [2]	Drug uptake [3]	Drug uptake [4]	Stability [6]	Drug uptake [7]	Drug uptake [8]	Activity [9]	IC50 (HepG2 [10])	Drug uptake [11]	IC50 (HeLa [14])	Drug uptake [15]	Drug uptake [16]	Drug uptake [17]	Drug uptake [18]	Drug uptake [19]	Drug uptake [20]	Drug uptake [21]	also measured
COCCOCCOCCn1c2ccccc2c2cc(/C=C/C3=[N+]4C(=C(c5ccc(OCC(=O)NCCc6ccc(S(=O)(=O)NC(=O)NC7CCCCC7)cc6)cc5)c5c(C)c(Br)c(/C=C/c6ccc7c(c6)c6ccccc6n7CCOCCOCCOC)n5[B-]4(F)F)C(C)=C3Br)ccc21	Active	Not Active	Not Active	Stable	Active	Not Active	Active	5.2 µM	Not Active	3.2 µM	Active							Drug uptake [1]: Active; Drug uptake [5]: Active; Activity [12]: Non-Toxic; Activity [13]: Non-Toxic
CCOC(=O)COc1ccc(C2=C3C(C)=C(Br)C(/C=C/c4ccc5c(c4)c4ccccc4n5CCOCCOCCOC)=[N+]3[B-](F)(F)n3c(/C=C/c4ccc5c(c4)c4ccccc4n5CCOCCOCCOC)c(Br)c(C)c32)cc1		Not Active	Not Active		Not Active	Not Active			Not Active		Not Active							
CCOC(=O)COc1ccc(C2=C3C(C)=C(Br)C(/C=C/c4ccc(OCCOCCOCCOC)cc4)=[N+]3[B-](F)(F)n3c(/C=C/c4ccc(OCCOCCOCCOC)cc4)c(Br)c(C)c32)cc1												Not Active	Not Active	Not Active	Not Active	Not Active	Not Active	
COCCOCCOCCOc1ccc(/C=C/C2=[N+]3C(=C(c4ccc(OCC(=O)NCCc5ccc(S(=O)(=O)NC(=O)NC6CCCCC6)cc5)cc4)c4c(C)c(Br)c(/C=C/c5ccc(OCCOCCOCCOC)cc5)n4[B-]3(F)F)C(C)=C2Br)cc1	Active			Stable			Active	0.16 µM		0.09 µM		Not Active	Not Active	Active	Not Active	Active	Not Active	Activity (HepG2 [22]): Non-Toxic; Activity (HepG2 [23]): 50%; Drug uptake [24]: Active; Activity (HeLa [25]): Active; Drug uptake [26]: Active; Activity (HepG2 [27]): Non-Toxic; Activity (HepG2 [28]): Active; Activity [29]: Non-Toxic; Drug uptake [30]: Active; Activity (HepG2 [31]): Non-Toxic; Activity (HepG2 [32]): Active; Activity (HepG2 [33]): Dose-dependent effect; fold change (FC) (HepG2 [34]): 3.5; Ratio (HepG2 [35]): 9; Activity (HeLa [36]): Active; Activity (HeLa [37]): Non-Toxic; Drug uptake [38]: Active; Activity (HepG2 [39]): Non-Toxic; Activity [40]: Non-Toxic
